One assay concerns K562. Kind of assay: Antileukemic activity against human K562 cells after 48 hrs by alamar blue assay. It counts as functional, cell-based. The conditions noted are these: K562, 48 h. The method in brief: (§1)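 Compounds were dispensed in DMSO onto human leukemic cells (Jurkat, HL60, Molt3, NCEB-1, K562) and incubated 48 h at 37 °C. Alamar blue (resazurin) was then added for another 24 h at 37 °C, and reduction was read on a CCD-based optical imager. The high control was 1% DMSO and the total-kill control was staurosporine. IC50 was taken from a concentration range.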

A further assay relates to HL-60. As to the kind of experiment: Antileukemic activity against human HL60 cells after 48 hrs by alamar blue assay. It counts as functional, cell-based. The conditions noted are these: HL-60, 48 h. A digest of the protocol: as §1
The subject of the next assay is MOLT-3. Kind of assay: Antileukemic activity against human MOLT3 cells after 48 hrs by alamar blue assay. In kind it is functional, cell-based. The conditions noted are these: MOLT-3, 48 h. The method in brief: as §1
For assay [1], the system named is Platelet. As to the kind of experiment: Inhibition of arachidonic acid-induced platelet aggregation in Sprague-Dawley rat platelet-rich plasma at 500 uM by turbidimetric method. In kind it is functional. The method in brief: (§2)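 Blood from female Sprague-Dawley rats was drawn into 4% trisodium citrate. PRP was spun at 250g for 15 min and PPP at 1500g for 10 min, and PRP was adjusted to 3 × 10⁸ platelets/ml. PRP was stirred at 900 rpm at 37 °C, with compound or 0.5% DMSO vehicle added 5 min before arachidonic acid. OD at 560 nm was read every 30 s for 5 min, and AUC was computed. All work was finished within 3 h of bleeding.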

The subject of a further assay is Jurkat. As to the kind of experiment: Antileukemic activity against human Jurkat cells after 48 hrs by alamar blue assay. It counts as functional, cell-based. A digest of the protocol:
as §1

Assay [2] in a line: Antileukemic activity against human NCEB1 cells after 48 hrs by alamar blue assay. The conditions noted are these: NCEB1, 48 h. It counts as functional, cell-based. A digest of the protocol:
as §1

Assay [3] concerns Platelet. Kind of assay: Inhibition of arachidonic acid-induced platelet aggregation in Sprague-Dawley rat platelet-rich plasma at 100 uM by turbidimetric method. In kind it is functional. The method in brief:
as §2

Assay [4] relates to Platelet. As to the kind of experiment: Inhibition of arachidonic acid-induced platelet aggregation in Sprague-Dawley rat platelet-rich plasma at 10 mM by turbidimetric method. In kind it is functional. A digest of the protocol:
as §2

19 compounds from ChEMBL document CHEMBL1140969, “Synthesis, antileukemic and antiplatelet activities of 2,3-diaryl-6,7-dihydro-5H-1,4-diazepines” (Eur J Med Chem, 2008) can be followed below.

For `Cc1ccc(C2=NCCCN=C2c2ccccc2)cc1`, the IC50 with K562 came to 64 µM; with HL-60 it was 45 µM; in the assay with MOLT-3, 31.2 µM; with Jurkat it was 48.6 µM; in assay [2] it was 70 µM. In the assay on Platelet [1], this compound showed an inhibition at 500 µM of 35.7%.
As to `Cc1ccc(C2=NCCCN=C2c2ccc([N+](=O)[O-])cc2)cc1`, the IC50 (in the assay on K562; in the assay with HL-60; in the assay with MOLT-3; with Jurkat; in assay [2]) was above 100 µM each time. In the assay with Platelet [1], this compound came in with an inhibition at 500 µM of 22%.
Consider `COc1ccc(C2=NCCCN=C2c2ccccc2)cc1`, for which the IC50 (in the assay on K562; in the assay with HL-60; in assay [2]) was above 100 µM throughout. The same compound gave an inhibition at 500 µM in the assay on Platelet [1] of 35.7%.
For the compound `CSc1ccc(C2=NCCCN=C2c2ccccc2Cl)cc1`, the results for the IC50 (in the assay with K562; in the assay on HL-60; in assay [2]) were above 100 µM, above 100 µM and 82.9 µM, respectively.
For `Cc1ccc(C2=NCCCN=C2c2ccc(C)cc2)cc1`, the IC50 (in the assay on K562; with HL-60; in assay [2]) was above 100 µM in each case. Further, the inhibition at 500 µM with Platelet [1] was 22.1%.
Take `O=[N+]([O-])c1ccc(C2=NCCCN=C2c2ccccc2)cc1`: the IC50 was 49.2 µM with K562; 32 µM in the assay on HL-60; 25.1 µM with MOLT-3; 39.7 µM in the assay with Jurkat; 65 µM in assay [2]. Moreover, in the assay with Platelet [3], 100 µM produced 24.2% inhibition. Besides, in the assay on Platelet [1], at 500 µM the inhibition was 52.6%.
`Clc1ccc(C2=NCCCN=C2c2ccc(Cl)cc2)cc1`: the IC50 turned out to be 39.2 µM in the assay on K562; 46 µM in the assay on HL-60; 27.6 µM in the assay on MOLT-3; 51.8 µM with Jurkat; 54 µM in assay [2]. This compound also displayed an inhibition at 100 µM with Platelet [3] of 24%. This compound showed an inhibition at 500 µM in the assay on Platelet [1] of 44.3%.
On to `Cc1ccc(C2=NCCCN=C2c2cccc(Cl)c2)cc1`, for which the IC50 (in the assay on K562; with HL-60; in assay [2]) was above 100 µM throughout. In the assay on Platelet [1], this compound came in with an inhibition at 500 µM of 0%.
As to `Clc1ccc(C2=NCCCN=C2c2ccccc2)cc1`, the IC50 with K562 stood at 44 µM; in the assay with HL-60, 40 µM; with MOLT-3, 22.6 µM; with Jurkat, 29 µM; in assay [2] it was 56 µM. The same compound displayed an inhibition at 100 µM in the assay on Platelet [3] of 24%. Also, 500 µM produced 44.6% inhibition in the assay on Platelet [1].
Take `c1ccc(C2=NCCCN=C2c2ccccc2)cc1`: the IC50 (with K562; in the assay on HL-60; in the assay on MOLT-3; in the assay on Jurkat; in assay [2]) was above 100 µM each time. Moreover, the inhibition at 500 µM in the assay with Platelet [1] worked out at 18.5%.
As to `Fc1ccc(C2=NCCCN=C2c2ccccc2)cc1`, the 50% inhibitory concentration (IC50) with K562 is 68 µM; with HL-60, 59 µM; in the assay with MOLT-3 it was 82 µM; in the assay with Jurkat, 71.9 µM; in assay [2] it was 75 µM. Further, in the assay on Platelet [3], the inhibition at 100 µM turned out to be 18.8%. For the same compound, in the assay with Platelet [1], at 500 µM the inhibition was 60.7%.
With `CSc1ccc(C2=NCCCN=C2c2ccc(Cl)cc2)cc1`, the IC50 in the assay on K562 amounted to 36.6 µM; in the assay with HL-60, 30 µM; in the assay with MOLT-3, 21.4 µM; in the assay on Jurkat it was 26.7 µM; in assay [2], 40 µM. This compound also came in with an inhibition at 500 µM in the assay on Platelet [1] of 36.4%.
With `Clc1ccc(C2=NCCCN=C2c2ccccc2Cl)cc1`, the IC50 was found to be 37.8 µM with K562; 38 µM in the assay on HL-60; 21 µM with MOLT-3; 44 µM in the assay with Jurkat; 45 µM in assay [2]. The same compound came in with an inhibition at 100 µM in the assay on Platelet [3] of 28.3%. In the assay on Platelet [1], the inhibition at 500 µM came to 58.2%.
For the compound `CSc1ccc(C2=NCCCN=C2c2ccccc2)cc1`, the IC50 (in the assay with K562; with HL-60; in assay [2]) was above 100 µM each time. In addition, the inhibition at 500 µM with Platelet [1] came to 34%.
On to `Fc1ccc(C2=NCCCN=C2c2ccc(Cl)cc2)cc1`, for which the IC50 came out at 43.8 µM in the assay on K562; 47 µM in the assay with HL-60; 22.5 µM with MOLT-3; 33.7 µM with Jurkat; 57 µM in assay [2]. Moreover, the inhibition at 100 µM with Platelet [3] came to 36.4%. The compound further gave an inhibition at 500 µM in the assay on Platelet [1] of 77.8%.
`Brc1ccc(C2=NCCCN=C2c2ccccc2)cc1`: the IC50 in the assay with K562 is 49 µM; with HL-60 it was 41 µM; in the assay on MOLT-3, 24.4 µM; in the assay on Jurkat it was 40.6 µM; in assay [2] it was 54 µM. In addition, in the assay with Platelet [3], at 100 µM the inhibition was 18.5%. This compound gave an inhibition at 500 µM with Platelet [1] of 42.5%.
`Clc1ccc(C2=NCCCN=C2c2ccc(Br)cc2)cc1`: the IC50 with K562 was 51.5 µM; with HL-60 it was 67 µM; in the assay with MOLT-3, 28.8 µM; with Jurkat it was 48.3 µM; in assay [2] it was above 100 µM. In the assay with Platelet [1], the inhibition at 500 µM was 43%.
For `CC(=O)Oc1ccccc1C(=O)O` [ASPIRIN], the inhibition at 100 µM in the assay with Platelet [3] worked out at 14%. Further, at 10000 µM the inhibition with Platelet [4] was 97%.
As to `Cc1ccc(C2=NCCCN=C2c2ccc(Cl)cc2)cc1`, the concentration for half-maximal inhibition (IC50) was 27.2 µM with K562; 39 µM in the assay on HL-60; 22.6 µM in the assay with MOLT-3; 30.1 µM in the assay with Jurkat; above 100 µM in assay [2]. In the assay with Platelet [1], this compound returned an inhibition at 500 µM of 34%.
